Source: ChEMBL document CHEMBL4270574, “Methotrexate prodrugs sensitive to reactive oxygen species for the improved treatment of rheumatoid arthritis” (Eur J Med Chem, 2018)
≈ marks a conversion by molar mass, not a printed value. Calls of active or inactive are those of the source. The calls are words filed in the database; no cut-off is given here.

Assays:
Mus musculus [1] = assay: Anti-arthritic activity in DBA/1J mouse model of collagen-induced arthritis inflammation assessed as reduction in fore limb swelling at 7 mg/kg, ip administered daily for 14 days starting from day 27 post disease onset and measured 3 times per week from day 18 to 40 […]; assay type: functional, organism-based
How it was run: (§1)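 Male DBA/1J mice (8–9 weeks) were immunized intradermally near the tail base with 100 µg chicken type II collagen in CFA on day -1, with a 50 µg boost on day 21. From day 27 they received daily i.p. dosing in 2% DMSO/PBS for 14 days (n = 8/group). Blinded scoring ran three times weekly, day 18–40, at 0–15 per limb (maximum 60). Mice scoring above 45 were removed. Results are mean ± SEM, tested by one-tailed Mann–Whitney.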

[2] = Chemical stability in 20% DMSO/PBS at 100 uM at 37 degC after 60 mins in absence of H2O2 by RP-UPLC-MS analysis; assay type: physicochemical; details: buffer, 1 h
How it was run: (§2)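 Prodrug at 100 µM in 20% DMSO/PBS (pH 7.4) with diclofenac internal standard was incubated at 37 °C with shaking, with H2O2 at 0.25–10 mM or PBS only (stability control). Samples were taken from 5 min to 24 h. Percent remaining compound and MTX formation were read by RP-UPLC at 306 nm. Runs were in triplicate and t1/2 is given ± SD.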

[3] = Chemical stability in 20% DMSO/PBS at 100 uM at 37 degC after 60 mins in presence of 10 mM H2O2 by RP-UPLC-MS analysis; assay type: physicochemical; details: buffer, 1 h; how it was run: as §2
Mus musculus [4] = assay: Toxicity in DBA/1J mouse model of collagen-induced arthritis inflammation assessed as reduction in body weight at 7 mg/kg, ip administered daily for 14 days starting from day 27 post disease onset; assay type: organism-based; details: in vivo, 336 h
[5] = Half life in human plasma at 37 degC at pH 7.4 by RP-UPLC-MS analysis; assay type: ADME, cell-free
How it was run: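 Reconstituted freeze-dried human plasma was diluted 1:1 with PBS (pH 7.4) and preincubated for 10 min at 37 °C. Compound was added from a 1 mg/mL DMSO stock and incubated at 37 °C. Samples at 0, 0.5, 1, 2, 4 and 8 h were quenched in ice-cold MeCN, centrifuged, and the supernatant analyzed by RP-UPLC-MS. t1/2 is from triplicates ± SD.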

[6] = Prodrug activation in 20% DMSO/PBS assessed as 0.5 mM H2O2-mediated methotrexate formation by measuring prodrug half life at 100 uM at 37 degC, pH 7.4 by RP-UPLC-MS analysis; assay type: physicochemical; details: buffer, pH 7.4, 100 µM; how it was run: as §2
[7] = Half life in 20% DMSO/PBS at 100 uM at 37 degC at pH 7.4 by RP-UPLC-MS analysis; assay type: physicochemical; how it was run: as §2
Mus musculus [8] = assay: Toxicity in DBA/1J mouse model of collagen-induced arthritis inflammation assessed as reduction in body weight at 8.3 mg/kg, ip administered daily for 14 days starting from day 27 post disease onset; assay type: organism-based; details: in vivo, 336 h
[9] = Thermodynamic solubility in pH 7.4 PBS buffer at 2 mg sonicated for 10 mins followed by incubation at 20 degC for 15 hrs by RP-UPLC-MS analysis; assay type: physicochemical; details: read-out: Therm_solubility
How it was run: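 Solid (2 mg) in 1 mL PBS (pH 7.4) was sonicated, shaken for 15 h at 20 °C and centrifuged. The supernatant was diluted 1:5 in DMF and quantified by RP-UPLC-MS against a 25–125 µg/mL calibration curve. Results are at least three measurements ± SD.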

[10] = Chemical stability in pH 7.4 PBS buffer after 24 hrs by RP-UPLC-MS analysis; assay type: physicochemical; details: pH 7.4, 24 h; how it was run: as §2
Mus musculus [11] = assay: Anti-arthritic activity in DBA/1J mouse model of collagen-induced arthritis inflammation assessed as reduction in fore limb swelling at 8.3 mg/kg, ip administered daily for 14 days starting from day 27 post disease onset and measured 3 times per week from day 18 to 40 […]; assay type: functional, organism-based; how it was run: as §1
[12] = Prodrug activation in 20% DMSO/PBS assessed as 5 mM H2O2-mediated methotrexate formation by measuring prodrug half life at 100 uM at 37 degC, pH 7.4 by RP-UPLC-MS analysis; assay type: physicochemical; details: buffer, pH 7.4, 100 µM; how it was run: as §2
[13] = Apparent intrinsic clearance in human liver microsomes at 37 degC at pH 7.4 by RP-UPLC-MS analysis; assay type: ADME, microsome; details: read-out: CLH(app)
How it was run: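 Pooled human liver microsomes in PBS were preincubated for 10 min at 37 °C. Compound was added from a 10 mM DMSO stock, then NADPH from a 30 mM stock, with a no-NADPH control. Aliquots taken at 0–40 min were quenched in ice-cold MeCN, centrifuged and analyzed by UPLC-MS. CL'int was derived from the in vitro t1/2 scaled by 45 mg microsomes/g liver and 20 g liver/kg body weight.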

[14] = Chemical stability in pH 7.4 PBS buffer by RP-UPLC-MS analysis; assay type: physicochemical; how it was run: as §2

For CN(Cc1cnc2nc(N)nc(N)c2n1)c1ccc(C(=O)N[C@@H](CCC(=O)O)C(=O)O)cc1 [METHOTREXATE], the Activity (Mus musculus [1]) was “Active”, the Stability [2] was “Stable” and the Stability [3] was “Stable”. For the same compound, the Activity (Mus musculus [4]) was “Toxic”.

CN(Cc1cnc2nc(N)nc(N)c2n1)c1ccc(C(=O)N[C@@H](CCC(=O)N2CCSC2=O)C(=O)O)cc1 showed a half-life [5] of 7 h, a t1/2 [6] of 16.5 h and a half-life at 100 µM [7] of 116 h. For the same compound, the Activity (Mus musculus [8]) was “Non-Toxic”, the solubility thermodynamic at 15 h [9] was 400 µg/mL (≈ 741 µM) and the Stability [10] was “Stable”. The Activity (Mus musculus [11]) was “Active”, the t1/2 [12] was 1.7 h and the CLint scaled [13] was 1.4 mL/min/kg.

For CN(Cc1cnc2nc(N)nc(N)c2n1)c1ccc(C(=O)N[C@@H](CCC(=O)O)C(=O)N2CCSC2=O)cc1, the Stability [14] was “Unstable”.
